Only some compounds are listed: those with a hit (about 3.7% of all), similar ones and a draw of the others.
Kir21 inh – blocks the mouse Kir2.1 inward-rectifier potassium channel. HEK293-Kir2.1, FluxOR thallium flux fluorescence; stronger effect = lower value. B-score at 10 µM. 310,000 compounds, 0.85% hits. P35561;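 active means fluorescence ratio B-score at or below minus 3 SD of library scores, with starting-brightness B-score within 2 SD, cut at about -4.2 in these data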;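 further: channel flux triggered by added potassium and thallium sulfate stimulus; B-score of peak minus minimum fluorescence over baseline after thallium stimulus; more negative B-score means stronger Kir2.1 block with less thallium influx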
KCNQ1 act – potentiators or activators of human KCNQ1 potassium channel | 310,000 compounds, 0.35% hits | CHO-K1 KCNQ1, thallium flux FluxOR fluorescence; stronger effect = higher value | B-score at 10 µM | P51787;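 active means fluorescence ratio B-score, a plate-corrected score, at least three library SD, with initial intensity B-score within 5 SD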
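Material: CHO-K1 cells stably expressing KCNQ1. Medium: assay buffer for compound exposure, DMSO matched across wells. Reagent: K+/Tl+ depolarizing stimulus. Compound dosing: single-concentration screen. Times: 37 °C overnight plating, 90-min dark dye load, 20-min compound pretreatment. Technique: FluxOR Tl+ flux fluorescence.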
KCNQ1 inh – human KCNQ1 channel inhibition; P51787; CHO-K1 KCNQ1, FluxOR thallium flux fluorescence; stronger effect = higher value; B-score at 10 µM; 310,000 compounds, 1.3% hits; AID 2642;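 active means compounds whose thallium flux B-score, printed positive for inhibition, exceeds three library SD while starting fluorescence stays within three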;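 further: channel opened by potassium depolarization with thallium stimulus after 20 min compound exposure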
KCNK3 block – human KCNK3 channel inhibition, primary screen; O14649; CHO-KCNK3 thallium flux, FluxOR fluorescence; stronger effect = lower value; B-score at 10 µM; 340,000 compounds, 0.84% hits; AID 602410;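 active means B-score under library mean minus 4 SD, starting fluorescence ratio at most library mean plus 5 SD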;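 further: more negative B-score means stronger inhibition of thallium flux through KCNK3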
hERG protect – compounds protecting human hERG from proarrhythmic drug block; Q12809; CHO-hERG, FluxOR thallium flux, dofetilide IC70 present; activation (rescue from dofetilide block), less the hit threshold, % at 10 µM; 310,000 compounds, 0.51% hits; AID 1511;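 active means activation above the mean of controls blocked by dofetilide plus 5 SD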;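 further: thallium influx through hERG after potassium depolarization seen as dye fluorescence rise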
KCNK9 inh – blocks the human KCNK9 two-pore domain potassium channel. B-score at 10 µM. AID 488922. Q9NPC2. 310,000 compounds, 1.2% hits. HEK293 KCNK9, FluxOR thallium flux fluorescence; stronger effect = lower value;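 active means ratio B-score over 3 SD below the library mean, with starting fluorescence within 5 SD of its mean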;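 further: negative B-score means less thallium flux so channel inhibition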
KCNQ1 block val – reconfirmed blocker of the human KCNQ1 potassium channel; 1,600 compounds, 93% hits; AID 588353; KCNQ1 cell line, FluxOR thallium flux fluorescence; shares compounds with KCNQ1 inh; inhibition, % at 10 µM;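 active means primary screen active, with duplicate mean exceeding buffer control mean plus 3 SD of buffer wells, cut at about 28% in these data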
CHO KCNQ1 ctr – counter-screen for KCNQ1 inhibitors: effect in parental CHO cells; shares compounds with KCNQ1 inh; parental CHO-K1, FluxOR thallium flux fluorescence ratio; stronger effect = lower value; zero means no signal rise above baseline; fluorescence ratio (Tl flux) at 10 µM; 1,600 compounds, 21% hits; AID 588366;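 active means mean of duplicate thallium-flux fluorescence ratios in parental host cells more than 5 SD below the buffer control mean, cut at about 0.38 in these data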;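 further: ratio is peak minus minimum fluorescence divided by baseline fluorescence; actives read low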
KCNQ1 APC inh – confirmation of human KCNQ1 potassium channel inhibitors by electrophysiology; calls only at 10 µM; shares compounds with KCNQ1 inh; AID 624120; KCNQ1-CHO cells, automated patch clamp current; 490 compounds, 20% hits;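 active means KCNQ1 current drop exceeding 3 SD of negative control wells, seen in both duplicate runs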;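 further: steady state current during a 2 s step from -80 to +40 mV; negative values mean current inhibition and positive values mean potentiation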
KCNQ2 inh – KCNQ1 inhibitor that also blocks rat KCNQ2 channel; AID 651746; shares compounds with KCNQ1 inh; KCNQ2 cells, FluxOR thallium flux fluorescence; inhibition, % at 10 µM; 1,600 compounds, 71% hits;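 active means mean percent inhibition of the KCNQ2 thallium signal more than 5 SD above the buffer-only control wells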;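 further: KCNQ2 expressed in CHO cells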
Target sequence (O88943 whole entry, looked up): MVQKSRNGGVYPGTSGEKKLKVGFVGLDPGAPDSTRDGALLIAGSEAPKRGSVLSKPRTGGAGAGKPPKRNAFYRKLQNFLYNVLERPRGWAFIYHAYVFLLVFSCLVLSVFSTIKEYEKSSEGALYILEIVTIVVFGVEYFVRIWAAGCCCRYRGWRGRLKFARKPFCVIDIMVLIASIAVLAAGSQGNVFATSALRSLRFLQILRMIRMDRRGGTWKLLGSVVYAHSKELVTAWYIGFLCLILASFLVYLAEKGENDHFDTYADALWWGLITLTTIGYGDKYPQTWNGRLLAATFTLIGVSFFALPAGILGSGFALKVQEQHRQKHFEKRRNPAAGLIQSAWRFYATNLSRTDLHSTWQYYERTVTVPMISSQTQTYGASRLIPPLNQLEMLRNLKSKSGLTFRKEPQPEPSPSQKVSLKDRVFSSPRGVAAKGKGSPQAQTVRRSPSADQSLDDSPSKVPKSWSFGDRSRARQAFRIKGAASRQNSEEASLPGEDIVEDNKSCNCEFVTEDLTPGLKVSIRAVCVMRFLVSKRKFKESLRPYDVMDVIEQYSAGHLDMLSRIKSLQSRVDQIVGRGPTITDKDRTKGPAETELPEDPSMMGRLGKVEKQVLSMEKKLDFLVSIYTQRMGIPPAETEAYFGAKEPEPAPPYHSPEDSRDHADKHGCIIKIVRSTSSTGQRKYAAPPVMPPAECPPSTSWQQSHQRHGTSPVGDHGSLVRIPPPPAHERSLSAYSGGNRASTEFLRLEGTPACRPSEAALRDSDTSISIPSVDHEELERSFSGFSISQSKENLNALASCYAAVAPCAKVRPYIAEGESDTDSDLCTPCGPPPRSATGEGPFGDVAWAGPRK
KCNQ1-KCNE1 inh – KCNQ1 inhibitor that also blocks human KCNQ1/KCNE1 channel | 1,600 compounds, 77% hits | inhibition, % at 10 µM | KCNQ1/KCNE1 cells, FluxOR thallium flux fluorescence | shares compounds with KCNQ1 inh;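 active means mean percent inhibition of duplicate wells above the buffer-only control mean plus 3 SD of those controls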
Of the large screens only hits and unclear results are named; the others gave an inactive call (follow-up assays come after a bar, where shown).

CCCCOc1[nH]c2nc(-c3ccco3)n(Cc3ccco3)c(=N)c2c1C#N	KCNQ1 inh 14, KCNK9 inh -7.2 | KCNQ1 block val 76 | CHO KCNQ1 ctr inactive | KCNQ2 inh 78% | KCNQ1-KCNE1 inh 81%
O=C(CN1CCC(O)(c2cccc(F)c2)CC1)NCCc1c[nH]c2ccccc12	none
Cc1cc(NC(=O)CSc2nnc(-c3ccc([N+](=O)[O-])cc3)o2)no1	none
CCn1c(CSCc2ccc(F)cc2)nnc1SCC(=O)NCc1ccccc1	none
CC1C(=O)N2CCCc3cc(NC(=O)C(=O)NCCc4c[nH]c5ccccc45)cc1c32 (stereo not drawn)	KCNQ1 inh 10 | KCNQ1 block val 26 | CHO KCNQ1 ctr inactive | KCNQ2 inh 87% | KCNQ1-KCNE1 inh 57%
CC(=O)NC1C(OC(=O)/C=C/c2ccccc2)OC(COC(C)=O)C(OC(C)=O)C1OC(C)=O (stereo not drawn)	none
COc1ccc(C(=O)O)cc1S(=O)(=O)NCCc1ccccn1	none
Cc1ccc(NC(=O)C(NC2CCCc3ccccc32)c2ccccc2)cc1Cl (stereo not drawn)	KCNQ1 inh 6 | KCNQ1 block val 66 | CHO KCNQ1 ctr 0.36 | KCNQ2 inh 100% | KCNQ1-KCNE1 inh 99%
O=C(COC(=O)c1c(F)cccc1Cl)NC(=O)Nc1ccc2c(c1)OCCO2	none (no result: Kir21 inh, KCNQ1 act, KCNQ1 inh, hERG protect, KCNK9 inh)
CCn1c(C)nc2cc(C(=O)OC(C(F)(F)C(F)F)C(F)(F)C(F)F)ccc21	KCNQ1 inh 9 | KCNQ1 block val 131.0 | CHO KCNQ1 ctr inactive | KCNQ1 APC inh inactive | KCNQ2 inh 88.7% | KCNQ1-KCNE1 inh 115.5%
NC1=NC[C@H](c2ccccc2)N1CCCCC1CCCCC1	Kir21 inh -6.74, KCNQ1 inh 9 | KCNQ1 block val 116.5 | CHO KCNQ1 ctr inactive | KCNQ1 APC inh active | KCNQ2 inh 120.3% | KCNQ1-KCNE1 inh 87.5%
CCCCOc1ccc(CSCCN)cc1Cl	KCNQ1 inh 6 | KCNQ1 block val 68.0 | CHO KCNQ1 ctr inactive | KCNQ2 inh inactive | KCNQ1-KCNE1 inh 103.0%
S=C(NCCc1ccccc1)NCc1cccc(Cl)c1	KCNQ1 inh 9 | KCNQ1 block val 62 | CHO KCNQ1 ctr inactive | KCNQ2 inh 104% | KCNQ1-KCNE1 inh 46%
Cc1ccc(CCNC(=O)CN2C(=O)COc3ccc(S(=O)(=O)N4CCOCC4)cc32)cc1	none
O=C(N/C=C/c1ccccc1)Nc1ccc(Cl)cc1	KCNQ1 inh 7 | KCNQ1 block val 62 | CHO KCNQ1 ctr inactive | KCNQ2 inh 64% | KCNQ1-KCNE1 inh inactive
COc1ccc(-c2cc(=NC(CC(C)C)C(=O)O)c3cc(C)ccc3o2)cc1 (stereo not drawn)	KCNQ1 inh 9 | KCNQ1 block val 70 | CHO KCNQ1 ctr inactive | KCNQ2 inh inactive | KCNQ1-KCNE1 inh 54%
Cc1ccc(NC(=S)Nc2ccc(OC(F)F)c(Cl)c2)cc1F	KCNQ1 inh 14 | KCNQ1 block val 88.5 | CHO KCNQ1 ctr inactive | KCNQ1 APC inh inactive | KCNQ2 inh inactive | KCNQ1-KCNE1 inh inactive
O=C(c1ccc2c(c1)OCCO2)N1CCN(c2ncc(C(F)(F)F)cc2Cl)CC1	none
COc1ccc(/C=C(\NC(=O)c2ccccc2)C(=O)OCC2CCCN3CCCCC23)cc1OC (stereo not drawn)	none
CCC(C)NC(=O)CCc1c(C)nc2nc(-c3cc(OC)cc(OC)c3)nn2c1C (stereo not drawn)	KCNQ1 inh 8 | KCNQ1 block val active | CHO KCNQ1 ctr inactive | KCNQ1 APC inh inactive | KCNQ2 inh inactive | KCNQ1-KCNE1 inh inactive
Cc1cccc([C@@H]2[C@@H]3C(=O)N(Cc4ccccc4)C(=O)[C@@H]3[C@]3(Cc4ccccc4)C(=O)N(c4cccc(F)c4)C(=O)N23)c1	none
COC(=O)c1ccccc1N(C)S(=O)(=O)c1cc2c3c(c1)CCC(=O)N3CCC2	none
O=C1N(c2ccccc2)C(c2ccc(Cl)cc2)N2CCCN12 (stereo not drawn)	none
CCOC(=O)c1ccc(NC(=S)NCCc2ccccc2F)cc1	KCNQ1 inh 8 | KCNQ1 block val 84.5 | CHO KCNQ1 ctr inactive | KCNQ2 inh 77.0% | KCNQ1-KCNE1 inh 50.5%
CCN(C(=O)C(C)Sc1ccc(S(=O)(=O)N2CCOCC2)cn1)c1ccccc1 (stereo not drawn)	none (no result: Kir21 inh, KCNQ1 act, KCNQ1 inh, hERG protect, KCNK9 inh)
O=C(N/C(=C\c1ccccc1)C(=O)N1CCCCC1)c1ccco1	none
N#C/C(=C\c1coc2ccc(O)cc2c1=O)C(=O)Nc1nc2ccccc2s1	KCNQ1 inh 26 | KCNQ1 block val active | CHO KCNQ1 ctr 0.13 | KCNQ2 inh inactive | KCNQ1-KCNE1 inh inactive
Cc1ccc(S(=O)(=O)c2c(N)n(CCC(C)C)c3nc4ccccc4nc23)cc1	KCNQ1 inh 15 | KCNQ1 block val 75 | CHO KCNQ1 ctr inactive | KCNQ2 inh inactive | KCNQ1-KCNE1 inh 97%
Cc1ccc(C(=O)N2CC3(C)CN(C(=O)c4ccc(C)cc4)CC(C)(C2)C3=O)cc1	none
COc1ccc(CN2C(=O)CSCC2=O)cc1OC	none
CC(=O)NC(=S)Nc1ccc(NC(=S)NC(=O)c2cccs2)cc1	none
O=C1CSC(c2cn(-c3ccccc3)nc2-c2ccccc2)N1Cc1ccco1 (stereo not drawn)	KCNQ1 inh 10 | KCNQ1 block val 134 | CHO KCNQ1 ctr inactive | KCNQ1 APC inh inactive | KCNQ2 inh 108% | KCNQ1-KCNE1 inh 189%
Cc1ccc(OCCC(=O)OCC(=O)Nc2ccc(C)c(S(=O)(=O)N3CCOCC3)c2)cc1	none (no result: Kir21 inh, KCNQ1 act, KCNQ1 inh, hERG protect, KCNK9 inh)
O=S(=O)(c1ccc2[nH]c3c(c2c1)CCCC3)N1CCCCC1	KCNQ1 inh 9 | KCNQ1 block val 88 | CHO KCNQ1 ctr inactive | KCNQ1 APC inh active | KCNQ2 inh 75% | KCNQ1-KCNE1 inh 110%
COc1ccc(NC(=O)CN(C)C(=O)c2ccc(NS(=O)(=O)c3ccc(F)cc3)cc2)cc1	none
Cc1ccc(-n2cc(-c3ccccc3)c3c(N4CCOCC4)ncnc32)cc1	KCNQ1 inh 12 | KCNQ1 block val 94.5 | CHO KCNQ1 ctr inactive | KCNQ1 APC inh inactive | KCNQ2 inh 106.7% | KCNQ1-KCNE1 inh 134.0%
COc1ccc(C(=O)O)cc1S(=O)(=O)NCc1ccncc1	none (no result: Kir21 inh, KCNQ1 act, KCNQ1 inh, hERG protect, KCNK9 inh)
CCOc1ccc(N=C2NC(=O)S/C2=C\c2ccc(N(C)C)cc2)cc1	KCNQ1 inh 10 | KCNQ1 block val 181 | CHO KCNQ1 ctr inactive | KCNQ2 inh inactive | KCNQ1-KCNE1 inh inactive
COc1ccccc1NC(=O)C1CCCN(c2cnccn2)C1 (stereo not drawn)	none
Cn1c(=O)c(N)c2c3c(c(Br)ccc31)C(=O)c1ccccc1-2	KCNQ1 inh 21 | KCNQ1 block val active | CHO KCNQ1 ctr 0.0285 | KCNQ2 inh inactive | KCNQ1-KCNE1 inh inactive

Assay outcomes deposited in PubChem BioAssay by Johns Hopkins Ion Channel Center.
